Data from ChEMBL document CHEMBL4354817, “4-(3-Aminoazetidin-1-yl)pyrimidin-2-amines as High-Affinity Non-imidazole Histamine H3 Receptor Agonists with in Vivo Central Nervous System Activity” (J Med Chem, 2019).

Key:
Histamine H3 receptor [1] = target: T1, Histamine H3 receptor (Homo sapiens, UniProt Q9Y5N1); assay: Agonist activity at human H3R expressed on HEK293T cells assessed as inhibition of forskolin-induced CRE-driven luciferase activity co-incubated with forskolin for 6 hrs and measured after 30 mins by CRE-luciferase reporter gene assay; type: functional
T1 sequence (Q9Y5N1 whole entry): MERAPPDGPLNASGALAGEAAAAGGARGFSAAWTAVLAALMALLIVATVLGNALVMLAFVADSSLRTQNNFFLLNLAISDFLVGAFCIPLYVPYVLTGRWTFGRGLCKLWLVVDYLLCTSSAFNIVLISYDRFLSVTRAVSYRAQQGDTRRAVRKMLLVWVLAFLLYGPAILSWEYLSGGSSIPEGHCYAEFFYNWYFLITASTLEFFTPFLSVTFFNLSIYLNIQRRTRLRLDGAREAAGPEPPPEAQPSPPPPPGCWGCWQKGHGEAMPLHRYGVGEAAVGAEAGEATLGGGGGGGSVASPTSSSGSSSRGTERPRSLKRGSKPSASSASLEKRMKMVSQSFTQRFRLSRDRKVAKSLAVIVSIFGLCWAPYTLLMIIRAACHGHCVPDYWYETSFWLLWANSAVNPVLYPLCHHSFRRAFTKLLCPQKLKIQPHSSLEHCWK
Summary of the method: (§1)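 HEK293T cells transiently transfected (PEI method) in suspension with receptor cDNA (1000 ng), CRE-luciferase (2500 ng) and empty pcDEF3; 50.000 cells/well on poly-L-lysine, grown 24 h. Stimulated with increasing ligand concentrations plus 1 μM forskolin, 37 °C, 5% CO2, 6 h. Luciferase reagent (ATP, D-luciferin) added, luminescence read after 30 min at 37 °C. Nonlinear regression; α relative to histamine; three experiments in triplicate.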

Histamine H3 receptor [2] = target: T1, Histamine H3 receptor; assay: Intrinsic activity at human H3R expressed on HEK293T cells assessed as activation of forskolin-induced CRE-driven luciferase activity co-incubated with forskolin for 6 hrs and measured after 30 mins by CRE-luciferase reporter gene assay relative to histamine; type: functional; summary of the method: as §1
Histamine H3 receptor [3] = target: T1, Histamine H3 receptor; assay: Displacement of [3H]NAMH from human H3R expressed in HEK293T cells incubated for 2 hrs by microbeta scintillation counting analysis; type: cell-based
Summary of the method: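 Homogenates of HEK293T cells transiently expressing hH3R or mH3R, harvested 48 h post-transfection, incubated with 2 nM [3H]NAMH and increasing unlabeled ligand in 50 mM Tris–HCl pH 7.4, 2 h at 25 °C. Rapid filtration over 0.5% PEI-coated GF/C filters, scintillation counting. One-site fit; IC50 converted to pKi by Cheng–Prusoff; three experiments in triplicate.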

SMILES | EC50 (Histamine H3 receptor [1]) [nM] | Intrinsic activity (Histamine H3 receptor [2]) | Ki (Histamine H3 receptor [3]) [nM]
Nc1nccc(N2CC(N)C2)n1 | 5.01 | 1.1 | 15.8
CCNC1CN(c2cc(C(C)C)nc(N)n2)C1 | 158 | 0.3 | 100
Cc1cc(N2CC(N)C2)nc(N)n1 | 15.8 | 0.9 | 50.1
CC(C)c1cc(N2CC(N(C)C)C2)nc(N)n1 | 100 | 0.4 | 126
CCNC1CN(c2cc(C)nc(N)n2)C1 | 12.6 | 1 | 79.4
CCNC1CN(c2ccnc(N)n2)C1 | 0.631 | 1 | 10
CN(C)C1CN(c2ccnc(N)n2)C1 | 3.98 | 1 | 50.1
CCc1cc(N2CC(N)C2)nc(N)n1 | 31.6 | 0.9 | 79.4
CC(C)NC1CN(c2ccnc(N)n2)C1 | 3.16 | 1.2 | 39.8
CCC(C)NC1CN(c2ccnc(N)n2)C1 (racemic) | 2 | 1.1 | 12.6
Nc1nccc(N2CC(N3CCCC3)C2)n1 | 7.94 | 1.3 | 39.8
CCc1cc(N2CC(N(C)C)C2)nc(N)n1 | 63.1 | 0.8 | 251
